Experiments:
[1] = molecular target: Acetylcholinesterase (Electrophorus electricus, UniProt O42275); assay: Inhibition of electric eel AChE incubated for 15 mins using […] substrate by colorimetric Ellman's method
[2] = molecular target: Cholinesterase (Equus caballus, UniProt P81908); assay: Inhibition of equine serum butyrylcholine esterase incubated for 15 mins using S-butyrylthiocholine chloride substrate by colorimetric Ellman's method
[3] = Selectivity index, ratio of IC50 for equine serum butyrylcholine esterase to IC50 for electric eel AChE
[4] = system: Liver microsome; assay: Drug metabolism in Sprague-Dawley rat liver microsomes assessed as formation of monohydroxylated metabolite at 2 uM at pH 7.4 pre-incubated in presence of NADPH regenerating system measured after 10 to 30 mins by LC-MS method; assay type: ADME; conditions: pH 7.4, 2 µM
In short: (§1)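 Compound added (2 µM final, from DMSO stock), 37 °C; time-0 aliquot and reaction quenched with ice-cold acetonitrile (acetaminophen internal standard) at 10 min, or 30 min for some compounds. Single time-point design; LC-MS (Q-Tof) analysis.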

[5] = Stability in Sprague-Dawley rat liver microsomes assessed as parent compound remaining at 2 uM measured 10 mins after microsomal reactions termination at pH 7.4 pre-incubated in presence of NADPH regenerating system by LC-MS method; assay type: ADME; conditions: read-out: Stability; in short: as §1
[6] = Half life in Sprague-Dawley rat liver microsomes at 2 uM at pH 7.4 pre-incubated in presence of NADPH regenerating system measured 10 mins after microsomal reactions termination by LC-MS method; assay type: ADME; in short: as §1
[7] = in vitro; conditions: PAMPA, pH 7.4
[8] = Half life in Sprague-Dawley rat liver microsomes at 2 uM at pH 7.4 pre-incubated in presence of NADPH regenerating system measured 30 mins after microsomal reactions termination by LC-MS method; assay type: ADME
[9] = Stability in Sprague-Dawley rat liver microsomes assessed as parent compound remaining at 2 uM measured 30 mins after microsomal reactions termination at pH 7.4 pre-incubated in presence of NADPH regenerating system by LC-MS method; assay type: ADME; conditions: read-out: Stability
[10] = system: Liver microsome; assay: Drug metabolism in Sprague-Dawley rat liver microsomes assessed as formation of desmethylated metabolite at 2 uM at pH 7.4 pre-incubated in presence of NADPH regenerating system measured after 10 to 30 mins by LC-MS method; assay type: ADME; conditions: pH 7.4, 2 µM; in short: as §1
[11] = Retention time of the compound by HPLC-UV method; assay type: physicochemical

Sequence of Cholinesterase (P81908 whole entry): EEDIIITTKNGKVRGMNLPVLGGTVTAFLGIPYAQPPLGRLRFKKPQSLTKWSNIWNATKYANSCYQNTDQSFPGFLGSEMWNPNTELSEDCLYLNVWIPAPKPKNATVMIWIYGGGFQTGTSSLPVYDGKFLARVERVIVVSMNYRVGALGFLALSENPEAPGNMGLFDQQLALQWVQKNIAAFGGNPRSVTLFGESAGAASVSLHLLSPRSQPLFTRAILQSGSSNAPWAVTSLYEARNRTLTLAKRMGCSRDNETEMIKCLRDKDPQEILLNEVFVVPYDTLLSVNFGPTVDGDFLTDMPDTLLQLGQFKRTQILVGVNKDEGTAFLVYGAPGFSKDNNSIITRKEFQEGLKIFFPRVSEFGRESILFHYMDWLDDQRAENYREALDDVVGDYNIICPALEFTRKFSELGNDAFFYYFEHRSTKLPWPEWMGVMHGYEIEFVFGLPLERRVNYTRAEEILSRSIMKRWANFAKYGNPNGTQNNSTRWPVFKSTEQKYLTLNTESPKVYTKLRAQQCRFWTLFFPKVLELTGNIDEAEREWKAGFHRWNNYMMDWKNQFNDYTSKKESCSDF
Sequence of Acetylcholinesterase (O42275 whole entry): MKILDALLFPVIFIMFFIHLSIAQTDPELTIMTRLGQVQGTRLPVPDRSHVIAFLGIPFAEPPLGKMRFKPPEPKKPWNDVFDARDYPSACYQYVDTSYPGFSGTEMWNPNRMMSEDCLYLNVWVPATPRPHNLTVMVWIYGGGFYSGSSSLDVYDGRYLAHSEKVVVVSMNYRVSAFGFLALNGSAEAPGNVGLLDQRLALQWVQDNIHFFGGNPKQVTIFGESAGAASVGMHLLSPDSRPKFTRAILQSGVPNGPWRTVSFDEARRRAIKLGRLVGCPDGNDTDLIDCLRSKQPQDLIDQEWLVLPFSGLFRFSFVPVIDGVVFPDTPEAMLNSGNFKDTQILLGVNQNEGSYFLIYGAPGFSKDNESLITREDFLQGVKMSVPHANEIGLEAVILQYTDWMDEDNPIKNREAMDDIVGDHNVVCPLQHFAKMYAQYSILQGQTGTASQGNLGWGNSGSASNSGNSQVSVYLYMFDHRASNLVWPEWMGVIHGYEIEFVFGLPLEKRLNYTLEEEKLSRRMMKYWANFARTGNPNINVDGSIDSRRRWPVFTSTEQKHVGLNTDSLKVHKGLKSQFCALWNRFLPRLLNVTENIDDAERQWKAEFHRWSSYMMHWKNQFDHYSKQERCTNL

Compound	IC50 [1]	IC50 [2]	Ratio IC50 [3]	further results
COc1ccc2c(c1)O/C(=C\c1ccc(O)cc1)C2=O	> 100 µM	> 100 µM	–	–
COc1ccc2c(c1)O/C(=C\c1ccc(OCCCN(C)C)cc1)C2=O	2.44 µM	30.4 µM	12.5	–
CCN(CC)C(=O)Oc1ccc(/C=C2\Oc3cc(OC)ccc3C2=O)cc1	10.9 µM	> 100 µM	–	–
COc1ccc2c(c1)O/C(=C\c1ccc(OCCN3CCCC3)cc1)C2=O	0.545 µM	10.2 µM	18.7	Drug metabolism [4]: metabolite_detected; remaining at 10 min, 2 µM [5]: 25.3%; Retention_time: 3.6 min; half-life at 2 µM [6]: 5.1 min; Papp [7]: 24.7 ×10⁻⁶ cm/s
COc1ccc2c(c1)O/C(=C\c1ccc(OCCN3CCCCC3)cc1Cl)C2=O	0.513 µM	11.4 µM	22.2	–
COc1cc(/C=C2\Oc3cc(OCCN4CCCC4)ccc3C2=O)cc(OC)c1OC	0.643 µM	11.7 µM	18.2	–
O=C1/C(=C/c2ccc(OCCN3CCCC3)c(Cl)c2)Oc2cc(O)ccc21	0.289 µM	9.92 µM	34.3	–
COc1cc(/C=C2\Oc3cc(OCCN4CCCCC4)ccc3C2=O)cc(OC)c1OC	0.422 µM	6.15 µM	14.6	half-life at 2 µM [8]: 43.8 min; Drug metabolism [4]: metabolite_detected; remaining at 0.5 h, 2 µM [9]: 61.9%; Drug metabolism [10]: metabolite_detected; Retention_time: 3.7 min; Papp [7]: 21.3 ×10⁻⁶ cm/s
O=C1/C(=C/c2ccncc2)Oc2cc(O)ccc21	> 100 µM	> 100 µM	–	–
COc1ccc2c(c1)O/C(=C\c1ccc(N(C)C)cc1)C2=O	50.3 µM	31.8 µM	0.63	–
COc1ccc(/C=C2\Oc3cc(O)ccc3C2=O)cc1	> 100 µM	> 100 µM	–	–
CCN(CC)C(=O)Oc1ccc2c(c1)O/C(=C\c1ccc(OCCN3CCCCC3)cc1)C2=O	0.652 µM	7.17 µM	11	remaining at 10 min, 2 µM [5]: 44.3%; Retention_time: 4.2 min; half-life at 2 µM [6]: 8.5 min; Papp [7]: 16.1 ×10⁻⁶ cm/s
Cn1c(=O)c2[nH]cnc2n(C)c1=O.O [THEOPHYLLINE]	–	–	–	Retention_time [11]: 3.4 min
CCN(CC)C(=O)Oc1ccc2c(c1)O/C(=C\c1ccc(N(C)C)cc1)C2=O	> 100 µM	> 100 µM	–	–
COc1ccc2c(c1)O/C(=C\c1ccc(OCCN3CCCCC3)cc1)C2=O	0.348 µM	8.87 µM	25.5	remaining at 10 min, 2 µM [5]: 52.1%; Retention_time: 4.5 min; half-life at 2 µM [6]: 10.9 min; Papp [7]: 20 ×10⁻⁶ cm/s
COc1ccc(/C=C2\Oc3cc(OCCN(C)C)ccc3C2=O)cc1	12 µM	25.3 µM	2.1	–
COc1ccc2c(c1)O/C(=C\c1ccncc1)C2=O	> 100 µM	> 100 µM	–	–
CCN(CC)C(=O)Oc1ccc2c(c1)O/C(=C\c1ccc(OC)cc1)C2=O	> 100 µM	12.7 µM	–	–
CCN(CC)C(=O)Oc1ccc2c(c1)O/C(=C\c1ccc(N(CC)CC)cc1)C2=O	> 100 µM	> 100 µM	–	–
O=C1/C(=C/c2ccc(OCCN3CCCC3)cc2)Oc2cc(O)ccc21	3.24 µM	> 100 µM	–	–
CCN(CC)C(=O)Oc1ccc2c(c1)O/C(=C\c1ccc(OCCN(C)C)cc1)C2=O	5.44 µM	9.69 µM	1.78	–
CCN(CC)c1ccc(/C=C2\Oc3cc(O)ccc3C2=O)cc1	> 100 µM	> 100 µM	–	–
CN(C)CCOc1ccc(/C=C2\Oc3cc(O)ccc3C2=O)cc1	5.52 µM	> 100 µM	–	–

Compound	IC50 [1]	IC50 [2]	Ratio IC50 [3]	further results
CN(C)CCCOc1ccc(/C=C2\Oc3cc(O)ccc3C2=O)cc1	7.9 µM	> 100 µM	–	–
COc1ccc(/C=C2\Oc3cc(OCCCN(C)C)ccc3C2=O)cc1	15.7 µM	31.2 µM	1.99	–
COc1ccc2c(c1)O/C(=C\c1ccc(OCCN3CCCCC3)c(Cl)c1)C2=O	0.16 µM	7.9 µM	49.4	remaining at 10 min, 2 µM [5]: 59.5%; Retention_time: 3.4 min; half-life at 2 µM [6]: 13.4 min; Papp [7]: 12.2 ×10⁻⁶ cm/s
C[C@]12CC[C@H]3[C@@H](CCC4=CC(=O)CC[C@@]43C)[C@@H]1CC[C@@H]2O [TESTOSTERONE]	–	–	–	remaining at 10 min, 2 µM [5]: < 0.001%; half-life at 2 µM [6]: 0.48 min
CCN(CC)c1ccc(/C=C2\Oc3cc(OC)ccc3C2=O)cc1	> 100 µM	> 100 µM	–	–
CN(C)c1ccc(/C=C2\Oc3cc(O)ccc3C2=O)cc1	> 100 µM	> 100 µM	–	–
COc1ccc2c(c1)O/C(=C\c1ccc(OCCN(C)C)cc1Cl)C2=O	12.4 µM	23.9 µM	1.93	–
COc1cc2c(cc1OC)C(=O)C(CC1CCN(Cc3ccccc3)CC1)C2 (stereo not given) [DONEPEZIL]	–	–	–	half-life at 2 µM [8]: 76.5 min; remaining at 0.5 h, 2 µM [9]: 76.2%
COc1ccc(/C=C2\Oc3cc(OCCN4CCCC4)ccc3C2=O)cc1	1.18 µM	7.19 µM	6.1	–
COc1ccc2c(c1)O/C(=C\c1ccc(OCCCN(C)C)cc1Cl)C2=O	15.1 µM	34.1 µM	2.26	–
COc1cc(/C=C2\Oc3cc(OCCCN(C)C)ccc3C2=O)cc(OC)c1OC	9.88 µM	> 100 µM	–	–
COc1ccc2c(c1)O/C(=C\c1ccc(OCCN(C)C)cc1)C2=O	1.97 µM	25.9 µM	13.1	–
COc1ccc(/C=C2\Oc3cc(OCCN4CCCCC4)ccc3C2=O)cc1	0.845 µM	6.87 µM	8.13	remaining at 10 min, 2 µM [5]: 53.6%; Retention_time: 4.5 min; half-life at 2 µM [6]: 11.2 min; Papp [7]: 20 ×10⁻⁶ cm/s
COc1ccc2c(c1)O/C(=C\c1ccc(OCCCN(C)C)c(Cl)c1)C2=O	1.61 µM	21.6 µM	13.4	–
CCN(CC)C(=O)Oc1ccc2c(c1)O/C(=C\c1ccc(OCCCN(C)C)cc1)C2=O	3.29 µM	6.1 µM	1.85	–
COc1ccc(/C=C2\Oc3cc(OC)ccc3C2=O)cc1	> 100 µM	> 100 µM	–	remaining at 10 min, 2 µM [5]: 41.4%; Retention_time: 3.9 min; half-life at 2 µM [6]: 7.9 min; Papp [7]: 9.8 ×10⁻⁶ cm/s
COc1cc(/C=C2\Oc3cc(OCCN(C)C)ccc3C2=O)cc(OC)c1OC	15.6 µM	66.4 µM	4.26	–
COc1ccc2c(c1)O/C(=C\c1ccc(OCCN(C)C)c(Cl)c1)C2=O	1.33 µM	11.1 µM	8.35	–
Cn1c(=O)c2c(ncn2C)n(C)c1=O [CAFFEINE]	–	–	–	Retention_time [11]: 3.2 min
CCN(CC)C(=O)Oc1ccc2c(c1)O/C(=C\c1ccc(OCCN3CCCC3)cc1)C2=O	0.779 µM	7.4 µM	9.5	–
O=C1/C(=C/c2ccc(OCCN3CCCCC3)cc2)Oc2cc(O)ccc21	2.23 µM	> 100 µM	–	Retention_time: 3.6 min; Papp [7]: 10 ×10⁻⁶ cm/s
O=C1/C(=C/c2ccc(OCCN3CCCC3)cc2Cl)Oc2cc(O)ccc21	0.878 µM	8.68 µM	9.89	–

From ChEMBL document CHEMBL3414445, “Blood-brain barrier permeable anticholinesterase aurones: synthesis, structure-activity relationship, and drug-like properties” (Eur J Med Chem, 2015)
